Each structure is given as a SMILES string. Activity calls are given as the source filed them.

The nature of data set [1]: Half life in Sprague-Dawley rat at 10 mg/kg, po. The data set is classed as ADME, organism-based. Set-up: dose 10 mg/kg, route oral. The note with it: in vivo. In short, it runs like this:
(§1)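 Rat single-dose PK, n = 3, with oral dosing at 10 mg/kg and intravenous dosing at 2.5 or 5 mg/kg.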

A short description of data set [2]: Tmax in Sprague-Dawley rat at 10 mg/kg, po. The data set is classed as ADME, organism-based. Set-up: dose 10 mg/kg, route oral. The note with it: in vivo. In short, it runs like this: as §1
A short description of data set [3]: Oral bioavailability in Sprague-Dawley rat at 10 mg/kg, po. The data set is classed as ADME, organism-based. The note with it: in vivo. A digest of the protocol:
as §1

The target in a further data set is Cytochrome P450 3A4 (Homo sapiens, UniProt P08684). Briefly: Inhibition of CYP3A4 fluorescence method. The data set is classed as ADME. A digest of the protocol:
(§2)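 High-throughput CYP panel covering 1A2, 2D6, 2C9, 2C19 and 3A4, using fluorogenic substrates. IC50 was determined in μM.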

In data set [4] the test system is Rattus norvegicus. Briefly: Hepatotoxicity in rat assessed as increase in ALT level at 40 mg/kg, po qd after 15 days. The data set is classed as toxicity, organism-based. More on the design: dose 40 mg/kg, route oral. The note with it: in vivo, 360 h. In short, it runs like this:
(§3)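 Male Han-Wistar rats (200-230 g), n = 4 per group, were given 40 or 400 (mg/kg)/day orally for 14 days in 2% Klucel LF/0.1% Tween-80 versus vehicle. Body weight was recorded at pretreatment and on days 1, 8 and 14, and food intake weekly. Clinical chemistry was sampled on day 5 and at necropsy. Organs were formalin-fixed and H&E stained. Data are given as mean ± SD and analysed by Bartlett's test.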

The target of a further data set is Cytochrome P450 2C19 (Homo sapiens, UniProt P33261). Briefly: Inhibition of CYP2C19 fluorescence method. The data set is classed as ADME. In short, it runs like this: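 Cytochrome P450 high-throughput panel (1A2, 2D6, 2C9, 2C19, 3A4) using fluorogenic substrates; IC50 reported.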
Chain of Cytochrome P450 2C19 (P33261 whole entry): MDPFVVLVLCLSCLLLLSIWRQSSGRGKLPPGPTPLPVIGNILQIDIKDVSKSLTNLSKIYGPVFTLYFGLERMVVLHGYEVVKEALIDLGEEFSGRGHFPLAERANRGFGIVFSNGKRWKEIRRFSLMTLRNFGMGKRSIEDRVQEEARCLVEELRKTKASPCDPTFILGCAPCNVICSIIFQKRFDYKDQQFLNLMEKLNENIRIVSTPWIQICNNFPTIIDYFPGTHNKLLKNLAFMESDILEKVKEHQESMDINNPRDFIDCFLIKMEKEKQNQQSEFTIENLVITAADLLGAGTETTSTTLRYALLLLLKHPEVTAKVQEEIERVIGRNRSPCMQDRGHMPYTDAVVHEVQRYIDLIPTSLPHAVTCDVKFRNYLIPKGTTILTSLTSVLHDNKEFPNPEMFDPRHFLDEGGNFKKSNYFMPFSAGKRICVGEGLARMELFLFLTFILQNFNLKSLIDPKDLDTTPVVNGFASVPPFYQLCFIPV
The subject of data set [5] is Rattus norvegicus. Briefly: Hepatotoxicity in rat assessed as increase in ALT level at 400 mg/kg, po qd treated for 14 days measured after 5 days relative to control. The note with it: in vivo, 120 h.
For data set [6], the target named is T1, Leukotriene B4 receptor 2 (Homo sapiens, UniProt Q9NPC1).
T1 sequence (Q9NPC1 whole entry): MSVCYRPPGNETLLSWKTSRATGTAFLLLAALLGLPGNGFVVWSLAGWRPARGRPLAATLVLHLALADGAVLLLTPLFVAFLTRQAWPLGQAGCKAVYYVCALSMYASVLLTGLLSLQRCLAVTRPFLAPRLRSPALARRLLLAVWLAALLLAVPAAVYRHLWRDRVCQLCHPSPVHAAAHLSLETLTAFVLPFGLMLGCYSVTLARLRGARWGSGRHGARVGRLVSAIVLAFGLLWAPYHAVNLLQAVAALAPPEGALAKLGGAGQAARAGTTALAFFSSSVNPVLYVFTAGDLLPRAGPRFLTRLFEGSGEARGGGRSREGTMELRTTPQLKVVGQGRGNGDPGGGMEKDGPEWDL
As to the kind of experiment: Antagonist activity at FLAG-tagged human BLT2 receptor expressed in HEK293 cells assessed as inhibition of LTB4-stimulated calcium mobilization preincubated for 10 mins before LTB4 challenge. The data set is classed as functional, cell-based. Background: A change in cytosolic calcium serves as a functional read-out for many receptors and channels.

Data set [7] relates to Rattus norvegicus. As to the kind of experiment: Hepatotoxicity in rat assessed as increase in ALT level at 40 mg/kg, po qd after 5 days. More on the design: dose 40 mg/kg, route oral. The data set is classed as toxicity, organism-based. The note with it: in vivo, 120 h. A digest of the protocol: as §3
A further data set relates to Cavia porcellus. As to the kind of experiment: Antiinflammatory activity against LTB4-evoked eosinophilic pulmonary inflammation in Hartley guinea pig at 10 mg/kg, po after 1 hr treated before LTB4 challenge. The data set is classed as functional, organism-based. Set-up: dose 10 mg/kg. In short, it runs like this:
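Male Hartley guinea pigs (250-350 g) were dosed orally with 10 mg/kg in 2% Klucel LF/0.1% Tween-80. One hour later they were exposed to 10 μg/mL LTB4 aerosol for 20 min. BAL (3 × 5 mL HBSS) was done 2 h after challenge under pentobarbital. Cells were counted, and differentials of at least 300 cells were taken on Wright-stained cytospins. Analysis by two-way ANOVA/Bonferroni; 4-20 animals per group.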

The subject of a further data set is Cynomolgus monkey. Briefly: Antiinflammatory activity against ascaris suum antigen-evoked increase in neutrophils at bronchoalveolar lavage in cynomolgus monkey at 10 mg/kg, po after 1 hr treated before LTB4 challenge. The data set is classed as functional, organism-based. Set-up: dose 10 mg/kg. The note with it: Macaca fascicularis, in the assay text read “before Ascaris suum antigen challenge” for “before LTB4 challenge”. A digest of the protocol:
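Male cynomolgus monkeys (4-10 kg) naturally hypersensitive to Ascaris suum had baseline BAL 24 h before challenge. They were dosed orally with 10 mg/kg in 15% Labrasol in PEG. One hour later, under ketamine/xylazine, they received antigen aerosol for 90 s by endotracheal tube. BAL neutrophil percentage came from 300-cell LeukoStat differentials, with hemocytometer totals. Analysis by two-way ANOVA/Bonferroni; 3-21 animals per group.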

Data set [8] addresses T2, Leukotriene B4 receptor 1 (Homo sapiens, UniProt Q15722). Briefly: Antagonist activity at BLT1 receptor expressed in human HL60 cells assessed as inhibition of LTB4-stimulated calcium flux after 30 mins. The note with it: read-out: IC50. The data set is classed as functional, cell-based, HL-60. In short, it runs like this: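 HL-60 cells grown in RPMI-1640 with 20% FBS were plated at 2.0 × 10^5 cells/ml with 1 μM retinoic acid. They were dye-loaded in HBSS/20 mM HEPES/5 mM probenecid (0.05% BSA in the replacement buffer) for 1 h at 37 C. Compound (5 × 10^-11 to 3 × 10^-6 M final) was added for 30 min at room temperature, then 0.5 μM LTB4. Fluorescence was read every 1.5 s for 100 s and peak increase scored as % inhibition versus DMSO control.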

For a further data set, the target named is Cytochrome P450 2C9 (Homo sapiens, UniProt P11712). Briefly: Inhibition of CYP2C9 fluorescence method. The data set is classed as ADME.
Chain of Cytochrome P450 2C9 (P11712 whole entry): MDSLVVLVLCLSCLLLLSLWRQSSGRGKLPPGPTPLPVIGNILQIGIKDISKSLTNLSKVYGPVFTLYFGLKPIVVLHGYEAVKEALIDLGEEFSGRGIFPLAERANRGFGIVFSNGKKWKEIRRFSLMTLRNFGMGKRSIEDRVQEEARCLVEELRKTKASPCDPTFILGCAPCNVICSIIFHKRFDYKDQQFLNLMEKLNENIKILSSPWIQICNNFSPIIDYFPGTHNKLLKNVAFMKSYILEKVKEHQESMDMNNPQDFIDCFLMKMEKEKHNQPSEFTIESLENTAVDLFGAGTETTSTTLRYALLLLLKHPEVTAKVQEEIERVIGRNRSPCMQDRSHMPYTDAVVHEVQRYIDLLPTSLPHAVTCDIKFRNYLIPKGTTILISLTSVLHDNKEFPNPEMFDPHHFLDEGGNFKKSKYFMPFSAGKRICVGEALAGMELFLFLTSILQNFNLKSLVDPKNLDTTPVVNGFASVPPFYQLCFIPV
The test system of data set [9] is Rattus norvegicus. Briefly: Toxicity in rat assessed as alkaline phosphatase level at 400 mg/kg, po qd treated for 14 days. The data set is classed as organism-based. More on the design: dose 400 mg/kg, route oral. The note with it: in vivo, 336 h. In short, it runs like this:
as §3

Data set [10] in a line: Volume of distribution at steady state in Sprague-Dawley rat at 5 mg/kg, iv. The note with it: in vivo, read-out: Vdss. More on the design: dose 5 mg/kg, route intravenous. The data set is classed as ADME, organism-based. A digest of the protocol: as §1
For data set [11], the target named is T2, Leukotriene B4 receptor 1. Briefly: Antagonist activity at FLAG-tagged human BLT1 receptor expressed in HEK293 cells assessed as inhibition of LTB4-stimulated calcium mobilization preincubated for 10 mins before LTB4 challenge. The data set is classed as functional, cell-based.
The next data set addresses Cytochrome P450 2D6 (Homo sapiens, UniProt P10635). As to the kind of experiment: Inhibition of CYP2D6 fluorescence method. The data set is classed as ADME. A digest of the protocol:
as §2

Data set [12] relates to Rattus norvegicus. Briefly: Toxicity in rat assessed as alkaline phosphatase level at 40 mg/kg, po qd treated for 14 days. More on the design: dose 40 mg/kg, route oral. The data set is classed as organism-based. The note with it: in vivo, 336 h. In short, it runs like this: as §3
Data set [13] has as its system Rattus norvegicus. As to the kind of experiment: Toxicity in rat assessed as effect on body weight at 400 mg/kg, po qd treated for 14 days. The data set is classed as organism-based. Set-up: dose 400 mg/kg, route oral. The note with it: in vivo, 336 h. In short, it runs like this: as §3
A short description of data set [14]: Half life in Sprague-Dawley rat at 5 mg/kg, iv. The data set is classed as ADME, organism-based. More on the design: dose 5 mg/kg, route intravenous. The note with it: in vivo. A digest of the protocol:
as §1

In data set [15] the test system is Rattus norvegicus. Briefly: Toxicity in rat assessed as aspartate aminotransferase level at 400 mg/kg, po qd treated for 14 days. The data set is classed as organism-based. Set-up: dose 400 mg/kg, route oral. The note with it: in vivo, 336 h. In short, it runs like this: as §3
Data set [16] is described as follows: Clearance in Sprague-Dawley rat at 5 mg/kg, iv. The data set is classed as ADME, organism-based. Set-up: dose 5 mg/kg, route intravenous. The note with it: in vivo. A digest of the protocol: as §1
The test system of another data set is Neutrophil. Briefly: Inhibition of LTB4-stimulated human neutrophils migration after 30 mins by using CyQuant GR fluorescent dye. The data set is classed as functional, cell-based. The note with it: Homo sapiens, Neutrophil, 0.5 h; read-out: IC50. A digest of the protocol:
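Human blood neutrophils (95-97% pure, isolated over Lympholyte-poly) at 5 × 10^6 cells/mL were preincubated with compound (3 × 10^-12 to 1 × 10^-6 M final) for 30 min at 37 C. Migration toward 100 ng/mL LTB4 across a polycarbonate membrane ran 90 min at 37 C. Migrated cells were lysed with CyQuant GR and read at 480/520 nm. IC50 was taken from a sigmoidal fit of % inhibition.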

Data set [17] can be described thus: Cmax in Sprague-Dawley rat at 10 mg/kg, po. The data set is classed as ADME, organism-based. Set-up: dose 10 mg/kg, route oral. The note with it: in vivo. In short, it runs like this: as §1

T2 sequence (Q15722 whole entry): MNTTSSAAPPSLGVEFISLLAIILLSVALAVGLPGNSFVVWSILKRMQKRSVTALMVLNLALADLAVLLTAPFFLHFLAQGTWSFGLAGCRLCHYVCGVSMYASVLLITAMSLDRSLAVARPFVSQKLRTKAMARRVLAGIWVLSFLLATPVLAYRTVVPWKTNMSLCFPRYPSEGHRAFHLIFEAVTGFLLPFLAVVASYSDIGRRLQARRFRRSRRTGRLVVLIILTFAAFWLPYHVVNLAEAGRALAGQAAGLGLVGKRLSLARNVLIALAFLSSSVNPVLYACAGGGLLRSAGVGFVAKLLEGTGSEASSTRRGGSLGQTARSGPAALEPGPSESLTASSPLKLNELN
Chain of Cytochrome P450 3A4 (P08684 whole entry): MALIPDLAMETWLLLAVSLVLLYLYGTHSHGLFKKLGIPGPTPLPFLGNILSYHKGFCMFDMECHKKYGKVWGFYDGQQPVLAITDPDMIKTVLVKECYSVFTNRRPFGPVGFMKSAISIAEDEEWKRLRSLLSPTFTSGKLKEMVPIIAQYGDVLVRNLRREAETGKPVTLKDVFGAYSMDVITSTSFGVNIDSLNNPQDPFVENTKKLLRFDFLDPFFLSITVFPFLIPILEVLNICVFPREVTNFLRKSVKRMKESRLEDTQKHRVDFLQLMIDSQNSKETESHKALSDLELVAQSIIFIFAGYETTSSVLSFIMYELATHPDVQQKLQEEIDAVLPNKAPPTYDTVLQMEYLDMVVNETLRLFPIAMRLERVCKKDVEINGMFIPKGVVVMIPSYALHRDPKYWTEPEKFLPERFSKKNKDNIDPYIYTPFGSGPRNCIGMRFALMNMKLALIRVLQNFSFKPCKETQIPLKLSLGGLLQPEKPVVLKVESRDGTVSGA
Chain of Cytochrome P450 2D6 (P10635 whole entry): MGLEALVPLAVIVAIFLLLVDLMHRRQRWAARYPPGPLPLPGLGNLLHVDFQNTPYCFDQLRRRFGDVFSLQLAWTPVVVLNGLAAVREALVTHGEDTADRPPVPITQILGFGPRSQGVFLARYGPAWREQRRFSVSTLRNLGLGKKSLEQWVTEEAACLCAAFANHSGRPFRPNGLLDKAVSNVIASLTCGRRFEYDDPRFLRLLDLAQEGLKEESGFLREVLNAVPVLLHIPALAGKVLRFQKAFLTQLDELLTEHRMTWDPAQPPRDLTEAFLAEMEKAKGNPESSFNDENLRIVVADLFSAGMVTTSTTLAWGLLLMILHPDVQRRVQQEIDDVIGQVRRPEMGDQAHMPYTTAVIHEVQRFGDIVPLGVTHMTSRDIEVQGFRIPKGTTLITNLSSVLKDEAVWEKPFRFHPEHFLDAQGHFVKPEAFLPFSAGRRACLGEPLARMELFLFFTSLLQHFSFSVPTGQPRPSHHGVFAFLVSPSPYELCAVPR

The term half-life denotes the time needed for the level to fall by half in the phase considered. What is called Tmax is the time from dosing to the highest level. As usually defined, the bioavailability is dose-corrected exposure relative to a reference, in per cent. The IC50 is the concentration at which inhibition is half-maximal. One may read the clearance as the rate of elimination divided by the concentration. As usually defined, the Cmax is the highest concentration seen after dosing. In the case of `O=C(O)CCCOc1cccc(CCCCCCOc2cc(-c3ccsc3)cc(-c3ccc4c(c3)OCO4)c2)c1CCC(=O)O`, the half-life was 2.7 h in [1] and 2.1 h in [14]. Moreover, the Tmax in data set [2] came to 3 h. Further, the bioavailability in data set [3] came to 70%. The IC50 against Cytochrome P450 3A4 was more than 7.5 µM; on Cytochrome P450 2C19 it was more than 7.5 µM; in data set [6] it was 0.164 µM; in data set [8] it was 0.00044 µM; against Cytochrome P450 2C9, 3.9 µM; in data set [11], 0.114 µM. For the same compound, the IC50 on Cytochrome P450 2D6 was more than 7.5 µM; with Neutrophil it was 0.0001 µM. The Activity in the data set with Rattus norvegicus [4] is reported as 38 IU/L; in the data set on Rattus norvegicus [5] it was 29%; with Rattus norvegicus [7] it was 40 IU/L; in the data set with Rattus norvegicus [9], “Non-toxic”; in the data set with Rattus norvegicus [12] it was “Non-toxic”; in the data set on Rattus norvegicus [13], “Non-toxic”. The Activity result in the data set with Rattus norvegicus [15] is reported as “Non-toxic”. Besides, the outcome in the data set with Cavia porcellus and with Cynomolgus monkey was Active. Further, the Vd in [10] was 0.22 L/kg. The compound also had a clearance in [16] of 0.328 L/h/kg. In data set [17], this compound came in with a maximum concentration (Cmax) of 6.21 µM.

Turning to `O=C(O)CCCOc1cccc(CCCCCCOc2cc(-c3cccc(F)c3)cc(-c3ccc4c(c3)OCO4)c2)c1CCC(=O)O`, the half-life in [1] was 3.1 h; in [14] it was 2.4 h. Besides, in data set [2], the Tmax was 5 h. Also, in data set [3], the bioavailability turned out to be 88%. Also, the IC50 was more than 7.5 µM on Cytochrome P450 3A4; more than 7.5 µM against Cytochrome P450 2C19; 0.194 µM in data set [6]; 0.00119 µM in [8]; more than 25 µM against Cytochrome P450 2C9; 0.129 µM in [11]. In addition, the half-inhibitory concentration (IC50) at Cytochrome P450 2D6 was more than 7.5 µM; in the data set with Neutrophil, 0.00368 µM. Besides, the Activity in the data set with Rattus norvegicus [4] was 35 IU/L; in the data set on Rattus norvegicus [5], 53%; with Rattus norvegicus [7] it was 40 IU/L; in the data set with Rattus norvegicus [9], “Non-toxic”; in the data set with Rattus norvegicus [12], “Non-toxic”; in the data set with Rattus norvegicus [13] it was “Non-toxic”. Further, the Activity result in the data set on Rattus norvegicus [15] is given as “Non-toxic”. The result in the data set on Cavia porcellus and in the data set on Cynomolgus monkey was Active. In data set [10], the Vd is 0.98 L/kg. The same compound had a clearance in [16] of 0.696 L/h/kg. Moreover, in data set [17], the Cmax came out at 2.25 µM.
